Measured values pooled from the literature.
Compare with care: the assays were run in different laboratories.
Target: Discoidin domain-containing receptor 2 (DDR2, Homo sapiens, UniProt Q16832)
One construct used (Q16832 22-855): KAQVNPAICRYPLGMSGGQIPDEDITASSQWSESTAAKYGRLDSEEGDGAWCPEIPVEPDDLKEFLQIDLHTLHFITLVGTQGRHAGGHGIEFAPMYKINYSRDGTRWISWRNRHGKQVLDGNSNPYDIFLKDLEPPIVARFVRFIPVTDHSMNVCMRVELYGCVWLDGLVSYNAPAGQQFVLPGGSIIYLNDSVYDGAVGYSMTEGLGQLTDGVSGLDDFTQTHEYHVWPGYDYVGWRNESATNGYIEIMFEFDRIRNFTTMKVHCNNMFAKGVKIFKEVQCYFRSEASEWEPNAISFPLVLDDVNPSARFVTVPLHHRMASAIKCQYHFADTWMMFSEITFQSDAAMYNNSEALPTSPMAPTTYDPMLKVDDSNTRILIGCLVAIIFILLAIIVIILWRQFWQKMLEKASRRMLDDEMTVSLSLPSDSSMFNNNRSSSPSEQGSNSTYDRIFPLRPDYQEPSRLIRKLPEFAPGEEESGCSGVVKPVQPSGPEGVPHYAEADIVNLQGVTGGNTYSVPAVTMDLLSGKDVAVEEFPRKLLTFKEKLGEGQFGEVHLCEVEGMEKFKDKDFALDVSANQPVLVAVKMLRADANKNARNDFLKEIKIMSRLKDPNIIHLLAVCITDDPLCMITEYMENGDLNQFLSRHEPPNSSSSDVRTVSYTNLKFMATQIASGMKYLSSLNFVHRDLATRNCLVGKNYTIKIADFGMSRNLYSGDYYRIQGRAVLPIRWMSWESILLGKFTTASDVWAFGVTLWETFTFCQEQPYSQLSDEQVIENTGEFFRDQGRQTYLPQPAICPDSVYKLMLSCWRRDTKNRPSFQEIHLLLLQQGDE

SMILES | assay | conditions | measurement | value
Nc1ncc(-c2nc(N3CCOCC3)nc(N3CCOCC3)n2)c(C(F)F)n1 | cell-free assay, competition with immobilised ligand | 10 µM | remaining binding | 57%
C#Cc1n[nH]c2c(-c3cn([C@@H](C)c4ccccn4)c(=O)[nH]c3=O)cc(F)cc12 | enzyme activity, inhibitor | 0.1 µM | inhibition | 0.9%
COc1cc(Nc2ncc(F)c(Nc3ccc4c(n3)NC(=O)C(C)(C)O4)n2)cc(OC)c1OC | binding, competition with immobilised ligand | 10 µM | inhibition | 86%
CC(C)(C)c1cc(C=C(C#N)C#N)cc(Br)c1O | enzyme activity, inhibitor | 0.5 µM | remaining activity | 105%
N#CC1(c2ccccn2)CCN(Cc2cc(C(=O)O)c(=O)n3ccccc23)CC1 | cell-free assay, competition with immobilised ligand | 1 µM | remaining binding | 100%
C#Cc1n[nH]c2c(-c3cn([C@@H](C)c4ccccc4)c(=O)[nH]c3=O)cc(F)cc12 | enzyme activity, inhibitor | 0.1 µM | inhibition | -1.1%
Cn1cc(-c2cccc(N3CCc4c(sc5c4CC(C)(C)C5)C3=O)c2CO)cc(Nc2ccncn2)c1=O | enzyme activity, inhibitor | 1 µM | inhibition | 1%
O=c1[nH]c2ccccc2n1C1CCN(Cc2ccc(-c3[nH]c4cc5ncnc5cc4nc3-c3ccccc3)cc2)CC1 | cell-free assay | 0.5 µM | remaining signal | 99.2%
Cn1cc(-c2cc(F)cc(N3CCn4c(cc5c4CCCC5)C3=O)c2CO)cc(Nc2ccc(N3CCN(C4COC4)CC3)cn2)c1=O | enzyme activity, inhibitor | 0.1 µM | inhibition | -7%
Cn1cncc1[C@@](O)(COc1ccc(C#N)cc1-c1ccc(OC(F)(F)F)cc1)c1ccc(C#N)cc1 | cell-free assay, competition with immobilised ligand | 1 µM | remaining binding | 95%
Cc1nn(C)cc1-c1nc2c(N3CCN(Cc4ccc(Cl)cc4)CC3)c(Cl)cnc2[nH]1 | binding, competition with immobilised ligand | 1 µM | remaining binding | 96%
COc1ncccc1-c1cnn2ccc(N3CCN(C(=O)OC(C)C)CC3)nc12 | binding, competition with immobilised ligand | 1 µM | remaining binding | 36%
